GFP response vs DMSO, GFP response relative to DMSO and GFP response, % of DMSO data for 16 compounds are collected here from PubChem BioAssay.

The nature of assay [1]: hit retest on RPL19A-GFP reporter strain – cell-based, S. cerevisiae, flow cytometry, cherry picks, mother/daughter gates, confirmation (AID 2270;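 active = GFP response below 50% of the DMSO control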). As to conditions: 3 h, at 10 µM, stronger effect = lower value, 100 = same GFP as DMSO wells. A general note: A flow cytometer gives signals particle by particle.
The nature of assay [2]: yeast TOR pathway reporter LAP4-GFP change – cell-based, cherry picks, flow cytometry, mother/daughter gates, confirmation (AID 2271;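 active = GFP response above 150% of the DMSO control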;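 note: ratio of sample to DMSO plate mean so 100% equals DMSO level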). To be noted: S. cerevisiae LAP4-GFP strain, 3 h, at 10 µM, stronger effect = higher value, 100 means same as DMSO control. A digest of the protocol: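 Material: Alexa Fluor 633-labelled Saccharomyces cerevisiae GFP-fusion strain, single-plex | Amount: Yeast cells seeded at OD600 of 0.2 | Buffer or medium: SC growth medium | Schedule: 3 h exposure, 30 °C | Measured by: HT flow cytometry, GFP fluorescence channel | Evaluation: % GFP response vs DMSO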

Assay [3] in a line: TOR pathway reporter MEP2-GFP, retest of hits – S. cerevisiae, flow cytometry GFP, cherry picks, confirmation (AID 2272;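 active = GFP response above 150% of the DMSO control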;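 note: ratio of well signal to plate DMSO mean so 100% equals DMSO level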). As to conditions: S. cerevisiae MEP2-GFP strain, 3 h, at 10 µM, stronger effect = higher value.
Assay [4] in a line: yeast AGP1-GFP fluorescence change, single-dose – cell-based, flow cytometry, S. cerevisiae, cherry picks, confirmation (AID 2273).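 Note: median GFP channel fluorescence over the whole cell population gate.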 To be noted: S. cerevisiae AGP1-GFP strain, 3 h, at 10 µM.
Assay [5] can be described thus: TOR pathway CIT2 reporter hit retest – S. cerevisiae, GFP fusion, cherry picks, mother/daughter gates, confirmation (AID 2274). To be noted: S. cerevisiae CIT2-GFP strain, flow cytometry, 3 h, at 10 µM, stronger effect = higher value.
[6] abbreviates: measured here: daughter cell gate.
Where [7] appears, read: measured here: mother cell gate.
Where [8] appears, read: measured here: daughter cell gate response.
Setting [9] is: measured here: mother cell gate response.

The source made the active and inactive calls.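 Rule for the calls, unless noted: active = GFP response above 150% of the DMSO level; inconclusive = fewer than 70 events counted for a yeast strain; inactive = the rest.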

As to `Cc1ccc(NC(=S)N/N=C/c2c(C)[nH]c3ccccc23)cc1`, the GFP response vs DMSO in assay [1] was 97.4% (inactive); in assay [1] (setting [6]), 97%; in assay [1] (setting [7]) it was 97.9%; in assay [3], 104% (inactive). For the same compound, the GFP response relative to DMSO in assay [2] is 101% (inactive); in assay [2] (setting [8]), 93.6%; in assay [2] (setting [9]) it was 104%. For the same compound, the GFP response, % of DMSO was 90.1% (inactive) in assay [4], 104% (inactive) in assay [5], 108% in assay [5] (setting [6]) and 100% in assay [5] (setting [7]).
As for `Cc1noc2ncnc(Sc3ccc(Cl)cc3)c12`, the GFP response vs DMSO in assay [1] was 96.6% (inactive); in assay [1] (setting [6]) it was 94.9%; in assay [1] (setting [7]), 97.2%; in assay [3] it was 102% (inactive). In addition, the GFP response relative to DMSO in assay [2] was 140% (inactive); in assay [2] (setting [8]), 130%; in assay [2] (setting [9]), 141%. In addition, the GFP response, % of DMSO was 94.7% (inactive) in assay [4], 104% (inactive) in assay [5], 101% in assay [5] (setting [6]) and 102% in assay [5] (setting [7]).
Turning to `COC(=O)c1ccc(C(=O)NC(=S)Nc2ccc3nc(SC)sc3c2)cc1`, the GFP response vs DMSO in assay [1] is 97.8% (inactive); in assay [1] (setting [6]), 97.6%; in assay [1] (setting [7]), 98.3%; in assay [3] it was 101% (inactive). The GFP response relative to DMSO in assay [2] is 90% (inactive); in assay [2] (setting [8]), 90.4%; in assay [2] (setting [9]), 91%. For the same compound, the GFP response, % of DMSO was 102% (inactive) in assay [4], 103% (inactive) in assay [5], 93.7% in assay [5] (setting [6]) and 105% in assay [5] (setting [7]).
As for `O=C(c1ccccc1)N1CCN(c2ccccc2F)CC1`, the GFP response vs DMSO in assay [1] was 101% (inactive); in assay [1] (setting [6]) it was 102%; in assay [1] (setting [7]), 99.6%; in assay [3], 103% (inactive). Moreover, the GFP response relative to DMSO was 105% (inactive) in assay [2], 104% in assay [2] (setting [8]) and 96.4% in assay [2] (setting [9]). The GFP response, % of DMSO in assay [4] was 99.1% (inactive); in assay [5], 95.8% (inactive); in assay [5] (setting [6]), 97.6%; in assay [5] (setting [7]), 90.4%.
As to `O=[N+]([O-])c1ccc(Sc2ccccc2)nc1`, the GFP response vs DMSO in assay [1] was 97.8% (inactive); in assay [1] (setting [6]) it was 97.3%; in assay [1] (setting [7]) it was 98%; in assay [3], 108% (inactive). For the same compound, the GFP response relative to DMSO in assay [2] was 104% (inactive); in assay [2] (setting [8]), 104%; in assay [2] (setting [9]) it was 105%. In addition, the GFP response, % of DMSO in assay [4] is 105% (inactive); in assay [5], 101% (inactive); in assay [5] (setting [6]) it was 101%; in assay [5] (setting [7]), 103%.
As for `CCOc1cc(C(=O)N2CCN(c3ccc(C(C)=O)cc3)CC2)cc(OCC)c1OCC`, the GFP response vs DMSO was 91.8% (inactive) in assay [1], 91.2% in assay [1] (setting [6]), 89.8% in assay [1] (setting [7]) and 109% (inactive) in assay [3]. In addition, the GFP response relative to DMSO is 126% (inactive) in assay [2], 110% in assay [2] (setting [8]) and 125% in assay [2] (setting [9]). In addition, the GFP response, % of DMSO in assay [4] is 104% (inactive); in assay [5], 106% (inactive); in assay [5] (setting [6]) it was 105%; in assay [5] (setting [7]) it was 105%.
Regarding `O=[N+]([O-])c1cc(C(F)(F)F)ccc1Sc1ccccn1`, the GFP response vs DMSO in assay [1] was 102% (inactive); in assay [1] (setting [6]), 101%; in assay [1] (setting [7]), 101%; in assay [3], 102% (inactive). In addition, the GFP response relative to DMSO in assay [2] was 97.4% (inactive); in assay [2] (setting [8]), 98.7%; in assay [2] (setting [9]), 98.3%. The GFP response, % of DMSO was 99.2% (inactive) in assay [4], 104% (inactive) in assay [5], 103% in assay [5] (setting [6]) and 103% in assay [5] (setting [7]).
`COc1cc(/C=C2\C(=O)ON=C2c2ccc(Cl)cc2)ccc1O`: the GFP response vs DMSO in assay [1] is 105% (inactive); in assay [1] (setting [6]), 106%; in assay [1] (setting [7]), 99.4%; in assay [3], 102% (inactive). Also, the GFP response relative to DMSO in assay [2] is 126% (inactive); in assay [2] (setting [8]) it was 122%; in assay [2] (setting [9]), 128%. The GFP response, % of DMSO in assay [4] is 100% (inactive); in assay [5], 108% (inactive); in assay [5] (setting [6]), 114%; in assay [5] (setting [7]), 99.8%.
Regarding `N/C(=N\OC(=O)c1cccc(Br)c1)c1ccccc1`, the GFP response vs DMSO in assay [1] is 97.2% (inactive); in assay [1] (setting [6]) it was 96.4%; in assay [1] (setting [7]), 93.6%; in assay [3] it was 105% (inactive). Besides, the figures for the GFP response relative to DMSO in assay [2], in assay [2] (setting [8]) and in assay [2] (setting [9]) were 137% (inactive), 123% and 143%, respectively. Moreover, the GFP response, % of DMSO was 64.6% (inactive) in assay [4], 140% (inactive) in assay [5], 121% in assay [5] (setting [6]) and 140% in assay [5] (setting [7]).
As to `O=S(=O)(c1ccccc1)N1N=C(c2ccccc2)CC1c1ccccc1` (stereo unspecified), the GFP response vs DMSO was 105% (inactive) in assay [1], 105% in assay [1] (setting [6]), 103% in assay [1] (setting [7]) and 112% (inactive) in assay [3]. The GFP response relative to DMSO in assay [2] is 97% (inactive); in assay [2] (setting [8]) it was 97.5%; in assay [2] (setting [9]), 97.3%. In addition, the GFP response, % of DMSO was 99.4% (inactive) in assay [4], 106% (inactive) in assay [5], 108% in assay [5] (setting [6]) and 104% in assay [5] (setting [7]).
For `O=C1c2ccsc2SCCN1Cc1c(F)cccc1Cl`, the GFP response vs DMSO in assay [1] was 92.8% (inactive); in assay [1] (setting [6]) it was 90.7%; in assay [1] (setting [7]), 93.9%; in assay [3], 96.8% (inactive). For the same compound, the GFP response relative to DMSO in assay [2] was 112% (inactive); in assay [2] (setting [8]) it was 110%; in assay [2] (setting [9]), 113%. The GFP response, % of DMSO in assay [4] was 99% (inactive); in assay [5], 98.8% (inactive); in assay [5] (setting [6]) it was 99.2%; in assay [5] (setting [7]), 98.1%.
With `O=S(=O)(c1ccc(Cl)cc1)c1snnc1-c1ccccc1`, the GFP response vs DMSO in assay [1] was 93.7% (inactive); in assay [1] (setting [6]), 92.2%; in assay [1] (setting [7]), 96.6%; in assay [3], 98.8% (inactive). Moreover, the results for the GFP response relative to DMSO in assay [2], in assay [2] (setting [8]) and in assay [2] (setting [9]) were 126% (inactive), 123% and 129%, respectively. Further, the GFP response, % of DMSO in assay [4] was 102% (inactive); in assay [5] it was 95.9% (inactive); in assay [5] (setting [6]), 92.1%; in assay [5] (setting [7]), 96.7%.
For the compound `COC(=O)CNc1c(-c2ccccn2)nc2ccc(Br)cn12`, the GFP response vs DMSO in assay [1] was 100% (inactive); in assay [1] (setting [6]) it was 103%; in assay [1] (setting [7]), 100%; in assay [3] it was 102% (inactive). Moreover, the GFP response relative to DMSO was 96.7% (inactive) in assay [2], 96% in assay [2] (setting [8]) and 96.1% in assay [2] (setting [9]). The GFP response, % of DMSO in assay [4] was 98.7% (inactive); in assay [5] it was 107% (inactive); in assay [5] (setting [6]), 106%; in assay [5] (setting [7]), 104%.
Take `CCOC(=O)Cc1csc(NC(=O)c2sc3nc4ccc(C)cc4cc3c2N)n1`: the GFP response vs DMSO in assay [1] is 98.8% (inactive); in assay [1] (setting [6]), 98.1%; in assay [1] (setting [7]), 100%; in assay [3] it was 102% (inactive). In addition, the GFP response relative to DMSO in assay [2] was 91.4% (inactive); in assay [2] (setting [8]), 91%; in assay [2] (setting [9]), 95.2%. The GFP response, % of DMSO is 96.7% (inactive) in assay [4], 92.6% (inactive) in assay [5], 94.8% in assay [5] (setting [6]) and 92.3% in assay [5] (setting [7]).
With `O=C(/C=C/c1ccccc1)C1=C(O)C(=O)N(CCO)C1c1cccc([N+](=O)[O-])c1` (stereo unspecified), the GFP response vs DMSO in assay [1] is 99.8% (inactive); in assay [1] (setting [6]) it was 99.3%; in assay [1] (setting [7]), 100%; in assay [3] it was 101% (inactive). Further, the GFP response relative to DMSO was 97.7% (inactive) in assay [2], 101% in assay [2] (setting [8]) and 97.4% in assay [2] (setting [9]). Further, the GFP response, % of DMSO in assay [4] was 103% (inactive); in assay [5] it was 100% (inactive); in assay [5] (setting [6]), 101%; in assay [5] (setting [7]) it was 99.3%.
Turning to `O=C1/C(=C/c2ccccn2)COc2ccccc21`, the GFP response vs DMSO is 94.2% (inactive) in assay [1], 96.4% in assay [1] (setting [6]), 91.2% in assay [1] (setting [7]) and 110% (inactive) in assay [3]. Also, the GFP response relative to DMSO in assay [2] was 135% (inactive); in assay [2] (setting [8]), 130%; in assay [2] (setting [9]), 134%. Also, the GFP response, % of DMSO in assay [4] is 95.5% (inactive); in assay [5], 94.4% (inactive); in assay [5] (setting [6]), 99.3%; in assay [5] (setting [7]) it was 88.2%.
